Consider one compound from ChEMBL document CHEMBL3769376, “Discovery of I-BRD9, a Selective Cell Active Chemical Probe for Bromodomain Containing Protein 9 Inhibition” (J Med Chem, 2016).

Values after ≈ are worked out from the molar mass of the structure shown. Active and inactive are the calls of the source. The rule behind the calls is not given here.

In data set [1] the target is T1, Bromodomain-containing protein 9 (Homo sapiens) (UniProt Q9H8M2).
T1 sequence (whole entry): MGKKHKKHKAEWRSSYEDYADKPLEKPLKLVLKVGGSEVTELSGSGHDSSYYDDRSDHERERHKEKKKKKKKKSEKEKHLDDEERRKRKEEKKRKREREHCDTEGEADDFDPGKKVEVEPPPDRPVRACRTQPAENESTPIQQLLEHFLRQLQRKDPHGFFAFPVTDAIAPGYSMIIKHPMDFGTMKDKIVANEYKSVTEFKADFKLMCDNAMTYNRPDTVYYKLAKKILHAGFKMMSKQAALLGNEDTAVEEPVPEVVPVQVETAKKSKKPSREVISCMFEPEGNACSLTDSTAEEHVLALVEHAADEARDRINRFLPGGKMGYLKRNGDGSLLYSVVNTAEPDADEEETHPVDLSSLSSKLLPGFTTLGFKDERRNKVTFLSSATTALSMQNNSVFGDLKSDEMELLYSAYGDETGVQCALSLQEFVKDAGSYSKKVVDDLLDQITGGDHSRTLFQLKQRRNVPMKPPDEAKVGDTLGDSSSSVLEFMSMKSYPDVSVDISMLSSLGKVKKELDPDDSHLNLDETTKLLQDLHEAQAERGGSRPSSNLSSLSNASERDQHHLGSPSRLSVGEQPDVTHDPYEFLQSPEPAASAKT
The note with it: Kasumi 1, 10 uM.

Data set [2] concerns the target Muscarinic acetylcholine receptor M1 (Homo sapiens) (UniProt P11229). Put plainly: Agonist activity at human muscarinic 1 receptor assessed as change in intracellular calcium level at <5 uM by fluorescence assay. The class given is functional, cell-based. On the technique in general: Calcium flux is commonly read through the fluorescence of an indicator in the cells.

Data set [3] deals with 5-hydroxytryptamine receptor 1B (Homo sapiens) (UniProt P28222). Put plainly: Antagonist activity at human 5HT1B receptor at <5 uM by scintillation proximity assay. In general terms: SPA uses beads or plates that emit light when radiolabelled molecules are held near them.
Data set [4] has as its target Acetylcholinesterase (Homo sapiens) (UniProt P22303). The data set is described as follows: Inhibition of human acetylcholinesterase at <5 uM by mass spectrometry.
Data set [5] in a line: Aqueous solubility of the compound in PBS at pH 7.4 by chemiluminescent nitrogen detection method. Format: physicochemical. The essentials: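 A 10 mM DMSO stock was precipitated into pH7.4 phosphate buffered saline at 5% DMSO. Dissolved compound was quantified by chemiluminescent nitrogen detection.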
Data set [6] concerns the target Sodium-dependent noradrenaline transporter (Homo sapiens) (UniProt P23975). The data set is described as follows: Antagonist activity at human NE transporter at <5 uM by scintillation proximity assay.
The target of data set [7] is Tyrosine-protein kinase Lck (Homo sapiens) (UniProt P06239). The data set is described as follows: Inhibition of human LCK at <5 uM by IMAP assay.
Data set [8] addresses Alpha-2C adrenergic receptor (Homo sapiens) (UniProt P18825). Put plainly: Inhibition of human alpha 2c adrenergic receptor at <5 uM by TR-FRET assay.
Data set [9] addresses 5-hydroxytryptamine receptor 2A (Homo sapiens) (UniProt P28223). Put plainly: Agonist activity at human 5HT2A receptor by assessed as change in intracellular calcium level at <5 uM by fluorescence assay. Format: functional, cell-based.
For data set [10], the target named is 3',5'-cyclic-AMP phosphodiesterase 4B (Homo sapiens) (UniProt Q07343). Put plainly: Inhibition of human PDE4B at <5 uM by luminescence assay.
The target in data set [11] is Potassium voltage-gated channel subfamily A member 5 (Homo sapiens) (UniProt P22460). Put plainly: Inhibition of human Kv1.5 channel at <5 uM by electrophysiology.
For data set [12], the target named is D(1A) dopamine receptor (Homo sapiens) (UniProt P21728). Put plainly: Antagonist activity at human D1 dopamine receptor at <5 uM by TR-FRET assay. On the technique in general: In TR-FRET formats the signal depends on donor and acceptor labels being close together.
For data set [13], the target named is Adenosine receptor A2a (Homo sapiens) (UniProt P29274). Put plainly: Agonist activity at human Adenosine A2a receptor at <5 uM by TR-FRET assay.
The target in data set [14] is D(2) dopamine receptor (Homo sapiens) (UniProt P14416). The data set is described as follows: Agonist activity at human D2 dopamine receptor at <5 uM by scintillation proximity assay.
The target in data set [15] is Beta-2 adrenergic receptor (Homo sapiens) (UniProt P07550). Put plainly: Antagonist activity at human beta-2 adrenergic receptor at <5 uM by TR-FRET assay.
Data set [16] deals with 5-hydroxytryptamine receptor 2A (Homo sapiens) (UniProt P28223). Put plainly: Antagonist activity at human 5HT2A receptor assessed as change in intracellular calcium level at <5 uM by fluorescence assay. Format: functional, cell-based.
The target in data set [17] is 5-hydroxytryptamine receptor 3A (Homo sapiens) (UniProt P46098). The data set is described as follows: Antagonist activity at human 5HT3 receptor assessed as change in intracellular calcium level at <5 uM by fluorescence assay. The class given is cell-based.
For data set [18], the target named is T1, Bromodomain-containing protein 9 (Homo sapiens). The note with it: Kasumi 1, 10 uM. The source holds these as a separate data set.
The target in data set [19] is Beta-2 adrenergic receptor (Homo sapiens) (UniProt P07550). The data set is described as follows: Agonist activity at human beta-2 adrenergic receptor at <5 uM by TR-FRET assay.
Data set [20] is described as follows: Lipophilicity, logD of the compound at pH 7.4. The class given is physicochemical. The note with it: buffer.
Data set [21] concerns the target Muscarinic acetylcholine receptor M2 (Homo sapiens) (UniProt P08172). The data set is described as follows: Antagonist activity at human muscarinic 2 receptor assessed as change in intracellular calcium level at <5 uM by fluorescence assay. The class given is functional, cell-based.
Data set [22] addresses Aurora kinase B (Homo sapiens) (UniProt Q96GD4). The data set is described as follows: Inhibition of human aurora B at <5 uM by IMAP assay.
For data set [23], the target named is Cannabinoid receptor 2 (Homo sapiens) (UniProt P34972). The data set is described as follows: Agonist activity at human CB2 receptor at <5 uM by Yeast FDLu assay.
Data set [24] addresses Histamine H1 receptor (Homo sapiens) (UniProt P35367). Put plainly: Antagonist activity at human histamine H1 receptor assessed as change in intracellular calcium level at <5 uM by fluorescence assay. Format: functional, cell-based.

5-hydroxytryptamine receptor 2A (Homo sapiens), sequence (P28223 whole entry): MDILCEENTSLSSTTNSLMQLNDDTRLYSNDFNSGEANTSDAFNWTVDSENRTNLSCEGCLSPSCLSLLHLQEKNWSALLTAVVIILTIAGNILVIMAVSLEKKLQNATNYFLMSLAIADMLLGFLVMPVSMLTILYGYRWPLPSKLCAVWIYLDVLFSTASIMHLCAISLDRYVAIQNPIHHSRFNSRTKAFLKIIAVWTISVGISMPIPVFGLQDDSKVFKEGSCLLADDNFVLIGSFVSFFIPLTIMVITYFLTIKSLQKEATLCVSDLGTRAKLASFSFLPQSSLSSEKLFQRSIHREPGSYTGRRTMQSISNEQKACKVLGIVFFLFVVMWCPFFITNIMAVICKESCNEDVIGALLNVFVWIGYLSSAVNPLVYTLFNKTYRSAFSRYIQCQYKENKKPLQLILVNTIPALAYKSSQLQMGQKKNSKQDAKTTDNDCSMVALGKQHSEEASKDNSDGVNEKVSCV
Beta-2 adrenergic receptor (Homo sapiens), sequence (P07550 whole entry, looked up): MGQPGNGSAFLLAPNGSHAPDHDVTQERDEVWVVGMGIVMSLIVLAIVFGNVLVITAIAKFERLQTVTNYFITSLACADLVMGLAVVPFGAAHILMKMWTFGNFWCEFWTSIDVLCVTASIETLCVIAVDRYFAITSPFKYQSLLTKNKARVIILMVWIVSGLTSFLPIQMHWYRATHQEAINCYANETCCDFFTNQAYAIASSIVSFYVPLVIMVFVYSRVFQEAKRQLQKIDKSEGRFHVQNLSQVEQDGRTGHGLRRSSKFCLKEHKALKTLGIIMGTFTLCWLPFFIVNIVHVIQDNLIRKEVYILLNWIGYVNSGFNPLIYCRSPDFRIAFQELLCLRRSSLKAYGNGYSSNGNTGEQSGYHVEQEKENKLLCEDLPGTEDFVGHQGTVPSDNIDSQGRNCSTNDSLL
5-hydroxytryptamine receptor 1B (Homo sapiens), sequence (P28222 whole entry): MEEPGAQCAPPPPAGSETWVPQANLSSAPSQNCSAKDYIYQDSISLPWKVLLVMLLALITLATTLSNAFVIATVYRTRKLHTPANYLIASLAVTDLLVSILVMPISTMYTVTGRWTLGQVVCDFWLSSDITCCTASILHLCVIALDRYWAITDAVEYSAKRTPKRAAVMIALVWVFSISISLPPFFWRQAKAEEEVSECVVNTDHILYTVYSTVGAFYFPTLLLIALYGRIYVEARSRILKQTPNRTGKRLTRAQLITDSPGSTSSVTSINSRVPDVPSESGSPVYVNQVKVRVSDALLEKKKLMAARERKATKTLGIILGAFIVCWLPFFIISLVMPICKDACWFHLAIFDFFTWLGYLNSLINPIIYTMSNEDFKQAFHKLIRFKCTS
Tyrosine-protein kinase Lck (Homo sapiens), sequence (P06239 2-509 limits assumed): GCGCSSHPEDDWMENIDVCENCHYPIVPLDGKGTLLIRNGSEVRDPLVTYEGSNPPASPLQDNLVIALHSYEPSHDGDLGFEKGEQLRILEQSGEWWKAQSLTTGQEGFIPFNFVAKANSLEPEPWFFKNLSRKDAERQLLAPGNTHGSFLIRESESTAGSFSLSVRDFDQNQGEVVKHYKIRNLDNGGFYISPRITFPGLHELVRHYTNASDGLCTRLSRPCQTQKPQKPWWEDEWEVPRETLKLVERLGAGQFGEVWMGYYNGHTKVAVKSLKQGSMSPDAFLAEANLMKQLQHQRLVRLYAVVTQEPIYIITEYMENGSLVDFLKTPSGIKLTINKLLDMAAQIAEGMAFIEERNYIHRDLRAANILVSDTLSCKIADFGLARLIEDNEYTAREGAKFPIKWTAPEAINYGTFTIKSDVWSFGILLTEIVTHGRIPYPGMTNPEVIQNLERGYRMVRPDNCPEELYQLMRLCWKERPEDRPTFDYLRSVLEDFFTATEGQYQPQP
Potassium voltage-gated channel subfamily A member 5 (Homo sapiens), sequence (P22460 whole entry): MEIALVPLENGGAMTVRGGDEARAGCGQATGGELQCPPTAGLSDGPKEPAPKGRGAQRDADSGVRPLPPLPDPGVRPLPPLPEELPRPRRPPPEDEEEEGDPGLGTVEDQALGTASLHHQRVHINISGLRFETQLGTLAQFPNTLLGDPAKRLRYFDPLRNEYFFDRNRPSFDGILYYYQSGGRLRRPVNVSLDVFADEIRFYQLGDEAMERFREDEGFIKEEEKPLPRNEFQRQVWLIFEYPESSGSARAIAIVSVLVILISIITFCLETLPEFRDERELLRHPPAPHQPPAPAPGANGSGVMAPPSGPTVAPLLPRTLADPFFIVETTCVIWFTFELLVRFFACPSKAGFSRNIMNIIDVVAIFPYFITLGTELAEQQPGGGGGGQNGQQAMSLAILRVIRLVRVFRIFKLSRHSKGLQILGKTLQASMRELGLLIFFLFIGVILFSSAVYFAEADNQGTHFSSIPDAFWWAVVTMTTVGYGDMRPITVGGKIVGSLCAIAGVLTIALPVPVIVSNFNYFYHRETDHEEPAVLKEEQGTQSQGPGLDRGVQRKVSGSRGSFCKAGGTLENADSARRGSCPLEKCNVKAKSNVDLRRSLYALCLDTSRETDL
D(2) dopamine receptor (Homo sapiens), sequence (P14416 whole entry): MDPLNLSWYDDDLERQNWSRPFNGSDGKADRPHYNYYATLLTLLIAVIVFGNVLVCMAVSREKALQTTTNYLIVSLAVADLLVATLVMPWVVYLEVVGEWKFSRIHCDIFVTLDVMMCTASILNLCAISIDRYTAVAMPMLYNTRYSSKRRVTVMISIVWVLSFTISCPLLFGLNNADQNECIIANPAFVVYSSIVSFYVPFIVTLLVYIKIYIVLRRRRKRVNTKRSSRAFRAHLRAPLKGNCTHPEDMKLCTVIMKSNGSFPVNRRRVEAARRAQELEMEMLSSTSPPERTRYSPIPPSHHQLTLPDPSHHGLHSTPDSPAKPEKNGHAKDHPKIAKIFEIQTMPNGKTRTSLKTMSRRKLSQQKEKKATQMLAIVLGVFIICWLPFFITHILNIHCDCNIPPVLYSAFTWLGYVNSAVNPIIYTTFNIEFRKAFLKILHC
Acetylcholinesterase (Homo sapiens), sequence (P22303 whole entry): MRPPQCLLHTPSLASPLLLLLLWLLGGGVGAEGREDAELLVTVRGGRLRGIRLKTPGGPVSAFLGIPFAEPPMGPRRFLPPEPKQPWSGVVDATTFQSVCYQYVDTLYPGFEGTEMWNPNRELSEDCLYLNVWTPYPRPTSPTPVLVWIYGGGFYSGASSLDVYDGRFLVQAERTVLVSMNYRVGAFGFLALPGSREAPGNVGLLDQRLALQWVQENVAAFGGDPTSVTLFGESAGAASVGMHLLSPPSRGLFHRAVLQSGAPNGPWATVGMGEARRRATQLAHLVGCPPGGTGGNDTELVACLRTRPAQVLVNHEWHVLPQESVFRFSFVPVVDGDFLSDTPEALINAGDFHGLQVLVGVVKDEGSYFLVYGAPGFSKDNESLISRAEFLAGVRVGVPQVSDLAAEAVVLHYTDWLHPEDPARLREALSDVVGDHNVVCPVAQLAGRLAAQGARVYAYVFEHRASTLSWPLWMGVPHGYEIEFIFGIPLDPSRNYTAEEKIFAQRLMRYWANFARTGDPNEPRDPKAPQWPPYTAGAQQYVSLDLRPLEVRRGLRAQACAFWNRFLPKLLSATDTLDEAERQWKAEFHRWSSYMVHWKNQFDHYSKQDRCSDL
Muscarinic acetylcholine receptor M1 (Homo sapiens), sequence (P11229 whole entry): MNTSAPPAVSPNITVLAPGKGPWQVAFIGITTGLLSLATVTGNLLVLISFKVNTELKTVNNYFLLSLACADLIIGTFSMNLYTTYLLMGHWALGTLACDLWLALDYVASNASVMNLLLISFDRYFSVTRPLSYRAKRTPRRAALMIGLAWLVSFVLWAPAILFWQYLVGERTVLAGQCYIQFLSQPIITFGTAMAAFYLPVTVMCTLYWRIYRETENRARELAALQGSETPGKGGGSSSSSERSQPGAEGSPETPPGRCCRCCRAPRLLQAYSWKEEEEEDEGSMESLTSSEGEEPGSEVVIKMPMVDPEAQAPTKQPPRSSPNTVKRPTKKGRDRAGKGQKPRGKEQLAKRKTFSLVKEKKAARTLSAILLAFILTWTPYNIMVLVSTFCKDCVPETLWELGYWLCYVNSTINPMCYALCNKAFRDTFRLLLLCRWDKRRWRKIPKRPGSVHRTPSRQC
Adenosine receptor A2a (Homo sapiens), sequence (P29274 whole entry): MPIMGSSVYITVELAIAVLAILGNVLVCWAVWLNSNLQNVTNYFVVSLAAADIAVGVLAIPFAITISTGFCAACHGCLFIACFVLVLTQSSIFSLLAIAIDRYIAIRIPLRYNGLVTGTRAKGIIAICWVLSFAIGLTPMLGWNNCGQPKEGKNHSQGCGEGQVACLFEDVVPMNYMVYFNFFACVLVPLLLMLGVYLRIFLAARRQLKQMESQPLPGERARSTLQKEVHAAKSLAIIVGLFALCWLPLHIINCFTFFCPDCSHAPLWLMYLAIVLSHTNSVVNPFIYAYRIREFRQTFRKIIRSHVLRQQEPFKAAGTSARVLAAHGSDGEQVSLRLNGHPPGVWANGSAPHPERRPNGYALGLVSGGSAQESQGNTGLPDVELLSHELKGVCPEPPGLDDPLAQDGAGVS
Muscarinic acetylcholine receptor M2 (Homo sapiens), sequence (P08172 whole entry): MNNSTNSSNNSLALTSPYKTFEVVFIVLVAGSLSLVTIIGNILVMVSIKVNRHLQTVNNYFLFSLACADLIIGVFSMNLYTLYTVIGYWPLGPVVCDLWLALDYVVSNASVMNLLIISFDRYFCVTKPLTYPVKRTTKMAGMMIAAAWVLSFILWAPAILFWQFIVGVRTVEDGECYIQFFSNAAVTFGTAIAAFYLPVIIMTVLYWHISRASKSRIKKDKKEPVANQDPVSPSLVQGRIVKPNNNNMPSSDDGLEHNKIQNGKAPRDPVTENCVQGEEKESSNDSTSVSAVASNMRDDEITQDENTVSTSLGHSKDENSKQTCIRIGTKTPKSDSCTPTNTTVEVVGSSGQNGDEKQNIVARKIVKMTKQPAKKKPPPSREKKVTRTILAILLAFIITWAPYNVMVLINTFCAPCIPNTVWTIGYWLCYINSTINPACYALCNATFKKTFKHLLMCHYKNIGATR

Broadly, the solubility is the concentration that dissolves in the medium under given conditions. Read a high solubility as a readily soluble substance. For orientation: logD means lipophilicity at a set pH, counting ionised and neutral species. High values mean higher lipophilicity, low ones lower lipophilicity. For `CCn1cc(-c2cccc(C(F)(F)F)c2)c2sc(C(=N)NC3CCS(=O)(=O)CC3)cc2c1=O`, the inhibition result in data set [1] and in data set [18] was “Active” throughout. The outcome in data set [2], in data set [9], in [13], in data set [14], in data set [19] and in data set [23] was inactive. For the same compound, the inhibition result in data set [3], in data set [4], in data set [6], in data set [7], in data set [8] and in data set [10] was “inactive” each time. Further, the inhibition entry in data set [11], in data set [12], in [15], in data set [16], in data set [17] and in [21] was “inactive” in each case. The inhibition entry in [22] and in data set [24] was “inactive” throughout. In addition, the solubility in data set [5] was 359 µM (≈ 179 µg/mL). The compound further showed a logD in data set [20] of 3.7.
